High-throughput results (PubChem)
Shown are actives, neighbours in structure and some others; about 3.5% of the full set was active somewhere.
MrgX1 PAM – allosterically activates human MrgX1 receptor signaling | MrgX1-HEK293, Fluo-4 calcium flux, FDSS; active compounds read high | hit rate 0.63% among 310,000 | B-score at 10 µM;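 active = plate-corrected calcium response at least 3 library SD above typical, normal starting fluorescence, not activating the receptor alone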;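 also: compound read alongside a low EC10 to EC30 dose of BAM8-22 agonist; peak minus trough fluorescence over baseline measured at the second addition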
RGS4 block – inhibitors of human RGS4; HEK293 M3R/RGS4 inducible, Fluo-4 calcium flux; active compounds read high; triggered by carbachol at its EC20; B-score at 10 µM; hit rate 0.45% among 310,000; AID 463165;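 active = B-score, a plate-corrected calcium signal, over three deviations above library mean, with baseline fluorescence within five deviations of library mean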;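 also: RGS4 expression induced by doxycycline in cells with stable M3 receptor; B-score is computed from the integrated fluorescence ratio over baseline after carbachol; higher B-score means a larger calcium signal and so more RGS4 inhibition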
Target sequence (P49798 whole entry, looked up): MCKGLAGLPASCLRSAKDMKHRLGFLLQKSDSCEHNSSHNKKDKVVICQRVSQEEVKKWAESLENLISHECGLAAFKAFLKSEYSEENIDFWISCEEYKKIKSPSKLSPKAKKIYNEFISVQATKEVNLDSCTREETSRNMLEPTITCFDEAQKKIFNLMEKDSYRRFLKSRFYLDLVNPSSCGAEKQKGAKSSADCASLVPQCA
MrgX1 agonist – agonists of human MrgX1 receptor; MrgX1-HEK293 cells, Fluo-4 calcium fluorescence, agonist mode; active compounds read high; hit rate 0.44% among 310,000; AID 588627; B-score at 10 µM;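 active = calcium response B-score plate-corrected fluorescence ratio at least 3 library SD, with starting fluorescence B-score inside 5 SD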
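Test system: HEK293 cells stably expressing human MrgX1 receptor; amount: 15,000 cells per well; doses: compound delivered in addition one of three; times: overnight plating before 1 h dye loading; detection: Fluo-4 NW calcium-flux fluorescence, kinetic read; read-out basis: B-scored fluorescence response ratio; controls: positive and negative controls per plate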
MrgX1 antag – antagonists of human MrgX1 receptor | B-score at 10 µM | Q96LB2 | hit rate 1.3% among 310,000 | MRGX1-HEK293 calcium flux, Fluo-4, BAM8-22 antagonism; active compounds read low;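 active = calcium-response B-score plate-corrected more than 3 library SD below zero, starting fluorescence within 5 deviations, no agonist response on first addition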;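 also: peak minus trough fluorescence over baseline after final BAM8-22 challenge near maximal dose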
RGS4 act – potentiators or activators of RGS4; HEK293 M3R/inducible RGS4, carbachol calcium flux Fluo4; active compounds read low; B-score at 10 µM; hit rate 0.92% among 310,000;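 active = B-score of the integrated calcium signal more than 4 SD below the library mean, with starting fluorescence not abnormally high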;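 also: negative B-score means reduced calcium response which marks RGS4 activation or potentiation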
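Reagent: ECmax carbachol challenge; Test system: M3R-expressing HEK293 line, RGS4 induced by doxycycline; Schedule: overnight RGS4 induction, 30 min dye load 37 °C, 20 min compound RT; Detection: calcium dye Fluo4 fluorescence; Read-out: Agonist-evoked peak-minus-minimum fluorescence over baseline, integrated ratio, B score.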
MrgX1 allo conf – reconfirmed allosteric activator of human MrgX1 receptor; shares compounds with MrgX1 PAM; MrgX1-HEK293, Fluo-4 calcium fluorescence, FDSS; activation (ratio percentage), % at 10 µM; hit rate 13% among 1,200;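 active = ratio at least 3 SD above the weak peptide control, stable starting fluorescence, no direct agonism earlier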;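 also: compound followed by low BAM8-22 agonist challenge near EC20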
HEK293 Ca flux – activity in parental HEK293 cells lacking MrgX1; shares compounds with MrgX1 antag; Fluo-4 calcium fluorescence, FDSS; fluorescence ratio F(max-min)/F0 at 10 µM; hit rate 2% among 4,000;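 active = duplicate-averaged calcium fluorescence ratio at least three times the standard deviation of buffer wells, a nonspecific response in parental cells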
HEK293 Ca counter – MrgX1 allosteric activator counter-screen hit in parental HEK293 cells. shares compounds with MrgX1 antag. AID 624114. parental HEK293 calcium flux, Fluo-4 fluorescence ratio; active compounds read high. hit rate 0.4% among 4,000. fluorescence ratio F(max-min)/F0 at 10 µM;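 active = calcium fluorescence ratio, averaged over duplicates, at least 3 SD of the buffer-well ratio, meaning a nonspecific response in receptor-free cells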;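 also: untransfected parental HEK293 lacking MrgX1 used as counterscreen for MrgX1 allosteric activators; fluorescence change taken during the second addition on a kinetic imager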
HEK293 Ca cntr2 – MrgX1 activator counter-screen hit in parental HEK293 cells; fluorescence ratio F(max-min)/F0 at 10 µM; hit rate 8.7% among 4,000; Fluo-4 calcium fluorescence (FDSS); active compounds read high; shares compounds with MrgX1 antag;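 active = calcium fluorescence ratio at least three times the spread of buffer wells, meaning a non-specific response in parental cells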
An asterisk follows results filed as active; i = inactive; . = no result shown.

SMILES	MrgX1 PAM	RGS4 block	MrgX1 agonist	MrgX1 antag	RGS4 act	MrgX1 allo conf	HEK293 Ca flux	HEK293 Ca counter	HEK293 Ca cntr2
OC1(Cc2cc(-c3ccccc3)no2)CCN(CCCc2ccccc2)CC1	i	i	i	i	i	.	.	.	.
O=C(Cc1ccc(Br)cc1)N(Cc1ccccc1)c1ccccn1	7.3*	i	i	i	i	i	i	i	i
CC1CCc2nc3ccccc3c(C(=O)OCC(=O)N3CCc4ccccc43)c2C1 (stereo unspecified)	i	i	i	i	i	.	.	.	.
CC(=O)N1CCSc2ccc(S(=O)(=O)NCCc3ccc(C)cc3)cc21	6.9*	i	i	i	i	i	i	i	i
O=c1c2ccccc2c2ccccc2c(=O)n1CC1CCCO1 (stereo unspecified)	9.2*	i	i	i	i	i	i	i	i
COc1ccc(CC(=O)N(c2ccccc2)c2nc(C)cs2)cc1	11*	i	i	i	i	i	i	i	i
O=C(Cc1n[nH]c(=O)c2ccccc12)OCC(=O)c1ccccc1Cl	i	i	i	i	i	.	.	.	.
CCC1=NN2C(=N)/C(=C\c3ccc(SCc4ccco4)o3)C(=O)N=C2S1	22*	i	i	i	i	i	i	i	57*
Cc1ccc(S(=O)(=O)N2CCC(C(=O)OCC(=O)N(CC(C)C)C3CCS(=O)(=O)C3)CC2)cc1C (stereo unspecified)	i	i	i	i	i	.	.	.	.
COc1ccc(CN(C)C(=O)c2oc3ccccc3c2CSC)cc1F	8*	i	i	i	i	i	i	i	i
Cc1sc(NC(=O)C2CCCCC2C(=O)O)c(C(N)=O)c1-c1ccccc1 (stereo unspecified)	i	i	i	i	i	.	.	.	.
Cc1nn(Cc2ccccc2)c(C)c1NC(=O)CSc1n[nH]c(C)c1[N+](=O)[O-]	i	i	i	i	i	.	.	.	.
Cc1cccc(N=C2NC(=O)S/C2=C\c2ccco2)c1	i	i	i	i	i	.	.	.	.
CC(=O)c1ccc(NC(=O)C(Cc2ccccc2)NC(=O)c2ccco2)cc1 (stereo unspecified)	8.9*	i	i	i	i	i	i	i	i
COc1ccc(N2CCOCC2)c(NC(=O)COc2cccc(C)c2C)c1	12*	i	i	i	i	i	i	i	i
Cc1csc(N(C(=O)Cc2ccccc2F)c2ccccc2)n1	i	i	i	i	i	.	.	.	.
COc1ccc(NC(=O)C(Cc2ccccc2)NC(=O)c2ccco2)cc1OC (stereo unspecified)	i	i	i	i	i	.	.	.	.
O=C(O)c1cc(S(=O)(=O)Nc2cccc3ccccc23)c(Cl)cc1Cl	i	i	i	i	i	.	.	.	.
CCOc1cc(N2CCOCC2)c(OCC)cc1NC(=O)CSc1ncn[nH]1	i	i	i	i	i	.	.	.	.
CCOc1ccc(C(=O)NC2CCN(S(=O)(=O)c3ccccc3)CC2)cc1	i	i	i	i	i	.	.	.	.
CCNc1nc(Sc2ccc(C)cc2)cc(C(F)(F)F)n1	6.8*	i	i	i	i	15%*	i	i	i
CC1CCN(C(=O)c2ccc(-c3ccccc3Cl)o2)CC1	7.6*	i	i	i	i	i	i	i	i
